In ChEMBL document CHEMBL1133092, “Drug delivery systems based on trimethyl lock lactonization: poly(ethylene glycol) prodrugs of amino-containing compounds” (J Med Chem, 2000):

What was measured:
[1] = test system: M109; assay: In vivo screening in M109 syngeneic solid mouse tumor model (i.p.); type: functional
Method in brief: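 Female balb/c mice (20-25 g) implanted subcutaneously in the left flank with about 1 × 10^6 M109 cells on day 0. Dosed intraperitoneally at 3 mg/kg/dose (DNR content) on days 1 and 4; 6 per group with untreated controls. % T/C of median tumor volumes taken when control median reached ~2000 mm3.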

[2] = Half life in Rat plasma; type: ADME
Method in brief: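 Conjugate dissolved in distilled water (20 mg/100 µL), then 900 µL rat plasma added. Aliquots incubated at 37 °C for various times, quenched with methanol-acetonitrile (1:1) and filtered. Remaining conjugate measured by HPLC with UV detection at 254 nm (DNR) or 280 nm (ara-C). Run in duplicate. t1/2 calculated from α phase.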

[3] = Half life in buffer at pH 7.4.; type: ADME
Method in brief: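 Conjugate dissolved at 5 mg/mL in 0.1 M pH 7.4 PBS and incubated at 37 °C for various periods. Analysed by HPLC with UV detection at 254 nm (DNR) or 280 nm (ara-C). Run in duplicate.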

[4] = test system: M109; assay: In vivo screening in M109 syngeneic solid mouse tumor model (i.v.); type: functional
Method in brief: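 Female balb/c mice (20-25 g) implanted subcutaneously in the left flank with about 1 × 10^6 M109 cells on day 0. Dosed intravenously at 3 mg/kg/dose (DNR content) on days 3 and 6; 6 per group with untreated controls. % T/C of median tumor volumes taken when control median reached ~2000 mm3.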

[5] = Half life in Cell media; type: ADME
[6] = test system: P388; assay: Growth Inhibition of P388/0 cell lines.; type: functional, cell-based; conditions: Mus musculus
Method in brief: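 P388/0 murine leukemia cells seeded at 2 × 10^3 cells/well, exposed to serial dilutions for 3 days at 37 °C, 5% CO2. Alamar Blue then added and plates read after a further 4 h at 37 °C. IC50 taken from absorbance vs dilution factor plots.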

SMILES	T/C [1] [%]	half-life [2] [h]	half-life [3] [h]	T/C [4] [%]	half-life [5] [h]	IC50 [6] [nM]
CCC(=O)NCCOCCOC(=O)Oc1cc(C)cc(C)c1C(C)(C)CC(=O)NC1CC(O[C@H]2C[C@](O)(C(C)=O)Cc3c(O)c4c(c(O)c32)C(=O)c2c(OC)cccc2C4=O)OC(C)C1O (stereo not given in full)	57.1	1.1	> 24	118.4	38	142
CCC(=O)NCCC(=O)Oc1c(C)ccc(C)c1C(C)(C)CC(=O)NC1CC(O[C@H]2C[C@](O)(C(C)=O)Cc3c(O)c4c(c(O)c32)C(=O)c2c(OC)cccc2C4=O)OC(C)C1O (stereo not given in full)	114.8	8	> 24	31.6	94	411
CCC(=O)NCCC(=O)Oc1cc(C)cc(C)c1C(C)(C)CC(=O)NC1CC(O[C@H]2C[C@](O)(C(C)=O)Cc3c(O)c4c(c(O)c32)C(=O)c2c(OC)cccc2C4=O)OC(C)C1O (stereo not given in full)	101.2	0.2	> 24	63.7	80	203
CCC(=O)NC(C)C(=O)Oc1cc(C)cc(C)c1C(C)(C)CC(=O)NC1CC(O[C@H]2C[C@](O)(C(C)=O)Cc3c(O)c4c(c(O)c32)C(=O)c2c(OC)cccc2C4=O)OC(C)C1O (stereo not given in full)	62.8	1.9	> 24	92.5	14	43
CCC(=O)NC(C)C(=O)Oc1c(C)ccc(C)c1C(C)(C)CC(=O)NC1CC(O[C@H]2C[C@](O)(C(C)=O)Cc3c(O)c4c(c(O)c32)C(=O)c2c(OC)cccc2C4=O)OC(C)C1O (stereo not given in full)	153.6	21	> 24	52.5	36	389
